# ChEMBL document CHEMBL4316592, “Synthesis of new derivatives of boehmeriasin A and their biological evaluation in liver cancer” (Eur J Med Chem, 2019)
# The source made the active and inactive calls. The calls are words filed in the database; no cut-off is given here.
# Assays:
# [1] = molecular target: T1, Mitogen-activated protein kinase kinase kinase 5 (Homo sapiens) (UniProt Q99683); test: Inhibition of ASK1 Ser-966 phosphorylation in human Mahlavu cells at 1 uM after 24 to 72 hrs by Western blot analysis; type: cell-based
# T1 sequence (whole entry): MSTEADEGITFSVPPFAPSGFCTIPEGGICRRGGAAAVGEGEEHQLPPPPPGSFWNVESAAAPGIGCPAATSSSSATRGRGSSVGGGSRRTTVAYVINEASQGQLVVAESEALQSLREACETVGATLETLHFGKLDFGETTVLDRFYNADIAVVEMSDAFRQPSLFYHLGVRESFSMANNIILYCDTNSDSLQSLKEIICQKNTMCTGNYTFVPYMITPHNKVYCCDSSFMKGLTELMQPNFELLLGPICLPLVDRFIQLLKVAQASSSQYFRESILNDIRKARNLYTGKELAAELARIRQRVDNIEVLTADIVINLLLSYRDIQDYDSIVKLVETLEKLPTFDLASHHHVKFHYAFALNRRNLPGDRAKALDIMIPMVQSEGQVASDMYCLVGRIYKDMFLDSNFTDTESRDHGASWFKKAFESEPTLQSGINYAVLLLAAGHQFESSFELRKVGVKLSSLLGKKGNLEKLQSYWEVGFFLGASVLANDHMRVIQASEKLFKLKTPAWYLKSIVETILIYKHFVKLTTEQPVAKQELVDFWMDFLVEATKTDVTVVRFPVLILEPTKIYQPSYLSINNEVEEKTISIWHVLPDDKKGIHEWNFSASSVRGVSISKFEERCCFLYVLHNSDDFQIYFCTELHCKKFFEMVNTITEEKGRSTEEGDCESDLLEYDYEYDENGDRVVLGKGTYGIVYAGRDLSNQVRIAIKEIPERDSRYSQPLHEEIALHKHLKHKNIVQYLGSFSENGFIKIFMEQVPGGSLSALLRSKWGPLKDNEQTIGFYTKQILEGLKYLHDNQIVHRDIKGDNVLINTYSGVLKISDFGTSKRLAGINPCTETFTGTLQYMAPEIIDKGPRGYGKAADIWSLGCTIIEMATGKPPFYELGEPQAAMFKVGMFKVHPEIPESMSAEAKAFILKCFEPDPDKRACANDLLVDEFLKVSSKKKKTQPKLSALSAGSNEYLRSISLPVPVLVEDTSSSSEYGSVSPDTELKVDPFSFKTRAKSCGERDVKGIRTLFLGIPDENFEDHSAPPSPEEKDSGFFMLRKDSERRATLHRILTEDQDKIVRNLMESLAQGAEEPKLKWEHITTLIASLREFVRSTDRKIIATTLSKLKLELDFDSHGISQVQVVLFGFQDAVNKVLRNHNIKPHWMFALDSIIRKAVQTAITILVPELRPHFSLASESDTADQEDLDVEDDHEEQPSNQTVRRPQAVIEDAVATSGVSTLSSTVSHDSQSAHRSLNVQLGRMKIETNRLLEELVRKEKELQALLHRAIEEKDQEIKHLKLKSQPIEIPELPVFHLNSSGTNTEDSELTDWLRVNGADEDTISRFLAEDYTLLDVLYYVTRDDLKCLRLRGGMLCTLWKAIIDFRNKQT
# Huh-7 [2] = test: Induction of apoptosis in human HuH7 cells assessed as late apoptotic cells at 1 uM after 48 hrs by Annexin V-FITC/propidium iodide staining-based flow cytometric analysis (reference value: 2.53%); type: functional
# Mahlavu [3] = test: Cytotoxicity against human Mahlavu cells after 72 hrs by SRB assay; type: functional, cell-based; details: Homo sapiens, Mahlavu, 72 h; read-out: IC50
# Summary of the method: (§1)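 SRB assay. Cells plated per well (HCT116 3000; Huh7, Hep3B, HepG2, MCF-7 2000; Mahlavu, FOCUS, SNU475 1000) and grown 24 h. Compounds came from 20 mM DMSO stocks and were tested in triplicate, 40 to 2,5 (or 2,5 to 0,03) per printed range, for 72 h. Cells fixed in 10% TCA, stained with 0.4% SRB, dye dissolved in 10 mM Tris, A515 read. IC50 derived after DMSO normalization.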
# Mahlavu [4] = test: Cell cycle arrest in human Mahlavu cells assessed as accumulation of cells at S phase at 1 uM after 48 hrs by propidium iodide staining-based flow cytometric analysis (reference value: 11.6%); type: functional
# Huh-7 [5] = test: Cell cycle arrest in human HuH7 cells assessed as accumulation of cells at S phase at 1 uM after 72 hrs by propidium iodide staining-based flow cytometric analysis (reference value: 15.5%); type: functional
# Mahlavu [6] = test: Cell cycle arrest in human Mahlavu cells assessed as accumulation of cells at G1 phase at 1 uM after 72 hrs by propidium iodide staining-based flow cytometric analysis (reference value: 44.6%); type: functional
# [7] = molecular target: T1, Mitogen-activated protein kinase kinase kinase 5 (Homo sapiens); test: Inhibition of ASK1 Ser-966 phosphorylation in human HuH7 cells at 1 uM after 24 to 72 hrs by Western blot analysis; type: cell-based
# Huh-7 [8] = test: Induction of apoptosis in human HuH7 cells assessed as viable cells at 1 uM after 72 hrs by Annexin V-FITC/propidium iodide staining-based flow cytometric analysis (reference value: 97.20%); type: functional; details: Huh-7, 72 h, read-out: Activity
# Huh-7 [9] = test: Cell cycle arrest in human HuH7 cells assessed as accumulation of cells at subG1 phase at 1 uM after 48 hrs by propidium iodide staining-based flow cytometric analysis (reference value: 3.2%); type: functional
# [10] = molecular target: RAC-alpha serine/threonine-protein kinase (Homo sapiens) (UniProt P31749); test: Inhibition of Akt phosphorylation in human HuH7 cells at 1 uM after 72 hrs by Western blot analysis; type: cell-based
# Huh-7 [11] = test: Cytotoxicity against human HuH7 cells after 48 hrs by RTCA analysis; type: functional, cell-based; details: Huh-7, 48 h
# Summary of the method: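 xCELLigence impedance real-time growth assay. Huh7 (2000) or Mahlavu (1000) cells plated, treated after 24 h at log phase with a 2-fold dilution series (4 steps) from a top concentration of 1. Cell index recorded every 10 min for 24 h, then every 30 min. Growth inhibition normalized to DMSO; IC50 taken at 24, 48, 72 h.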
# Mahlavu [12] = test: Modulation of SAPK/JNK phosphorylation at Thr183/Tye185 residues in human Mahlavu cells at 1 uM after 24 to 72 hrs by Western blot analysis; type: cell-based
# Hep 3B2 = test: Cytotoxicity against human Hep3B cells after 72 hrs by SRB assay; type: functional, cell-based; details: Homo sapiens, Hep3B, 72 h; read-out: IC50; summary of the method: as §1
# Mahlavu [13] = test: Induction of apoptosis in human Mahlavu cells assessed as late apoptotic cells at 1 uM after 24 hrs by Annexin V-FITC/propidium iodide staining-based flow cytometric analysis (reference value: 1.28%); type: functional
# Mahlavu [14] = test: Induction of apoptosis in human Mahlavu cells assessed as viable cells at 1 uM after 24 hrs by Annexin V-FITC/propidium iodide staining-based flow cytometric analysis (reference value: 98.51%); type: functional; details: read-out: Activity
# Huh-7 [15] = test: Cell cycle arrest in human HuH7 cells assessed as accumulation of cells at G2/M phase at 1 uM after 24 hrs by propidium iodide staining-based flow cytometric analysis (reference value: 37.3%); type: functional
# Mahlavu [16] = test: Induction of apoptosis in human Mahlavu cells assessed as early apoptotic cells at 1 uM after 72 hrs by Annexin V-FITC/propidium iodide staining-based flow cytometric analysis (reference value: 0.24%); type: functional
# Chain of RAC-alpha serine/threonine-protein kinase (Homo sapiens) (P31749 whole entry): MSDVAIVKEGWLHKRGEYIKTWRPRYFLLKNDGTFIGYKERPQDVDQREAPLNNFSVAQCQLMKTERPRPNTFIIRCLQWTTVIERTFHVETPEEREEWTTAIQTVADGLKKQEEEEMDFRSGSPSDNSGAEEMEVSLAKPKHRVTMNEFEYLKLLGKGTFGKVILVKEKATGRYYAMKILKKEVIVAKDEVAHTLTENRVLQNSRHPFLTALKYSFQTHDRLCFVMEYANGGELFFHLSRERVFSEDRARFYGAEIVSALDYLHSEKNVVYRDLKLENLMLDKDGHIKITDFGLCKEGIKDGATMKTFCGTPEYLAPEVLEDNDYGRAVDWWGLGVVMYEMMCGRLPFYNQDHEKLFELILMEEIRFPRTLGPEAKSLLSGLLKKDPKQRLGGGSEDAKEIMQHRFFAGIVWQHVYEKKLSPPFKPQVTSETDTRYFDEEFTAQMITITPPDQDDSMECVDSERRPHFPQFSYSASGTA
inhibition [1],inhibition [7],inhibition [10],SMILES,Activity (Huh-7 [2]) [%],IC50 (Mahlavu [3]) [nM],Activity (Mahlavu [4]) [%],Activity (Huh-7 [5]) [%],Activity (Mahlavu [6]) [%],viability at 1 µM (Huh-7 [8]) [%],Activity (Huh-7 [9]) [%],IC50 (Huh-7 [11]) [nM],Activity (Mahlavu [12]),IC50 (Hep 3B2) [nM],Activity (Mahlavu [13]) [%],viability at 1 µM (Mahlavu [14]) [%],Activity (Huh-7 [15]) [%],Activity (Mahlavu [16]) [%]
Active,Active,Active,COc1ccc2c3c(c4cc(OC)c(OC)cc4c2c1)CN1CCCCC1C3O (racemic),5.52,10,9.5,7.7,9.5,81.7,25.4,500,Active,17,1.54,98.3,32.1,0
Active,Active,,COc1ccc2c3c(c4cc(OC)c(OC)cc4c2c1)CN1CCCC[C@@H]1C3,5.96,16,10.5,8.7,14.1,83.4,7.5,700,Active,16,5.08,94.2,27.4,0.13
